Assay results taken from PubChem BioAssay.
Results filed as inconclusive are left out. Calls of active or inactive are those of the source.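 How the source made its calls, unless noted: active means viability increase at or above a cutoff of the median across tested compounds plus 3 SD (cut at about 8.5% in these data, passing the limit was not always enough); inconclusive means some gains above the cutoff, reason not given; inactive means the rest.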

What was measured:
[1] = OD615 S. cerevisiae growth inhibition, permissive medium, pilot counter-assay, permissive growth control for S. cerevisiae lifespan shortening project (AID 705;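 active means growth inhibition above 25% in both replicates, a cutoff set 3 SD above the mean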); conditions: OD615, 24 h, at 10 µM, stronger effect = higher value
Method in brief: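 System – S. cerevisiae with engineered DeaD lifespan system · Buffer or medium – SC raffinose/galactose permissive medium · Schedule – cells pre-grown 4 h, then 24 h compound exposure, 30 °C humidified · Technique – culture turbidity as optical density at 615 nm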

[2] = Restrictive medium S. cerevisiae growth inhibition, OD615, pilot screen of yeast lifespan reduction project, restrictive growth control (AID 706;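 active means growth inhibition above a set limit, 3 SD over mean compound inhibition, in both replicates, cut at about 43% in these data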;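 further: modified DeaD lifespan yeast strain shifted to restrictive glucose medium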); conditions: OD615, 48 h, at 10 µM, stronger effect = higher value
Method in brief: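 Material: engineered S. cerevisiae DeaD strain / Medium: glucose-based CSMM-D restrictive medium / Compound: single dose of 10 µM compound final, 0.25% DMSO / Timing: 4 h pre-incubation, 48 h exposure at 30 °C / Technique: OD615 absorbance reading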

[3] = viability gain of MRP-1-high H69AR cells under doxorubicin, pilot screen, MRP-1 activator project, CellTiter-Glo, duplicate (AID 807); conditions: H69AR viability with doxorubicin, CellTiter-Glo luminescence; at 10 µM; stronger effect = higher value;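 further: compound pretreatment 18-22 h then 72 h combined with doxorubicin; 0% = doxorubicin alone and 100% = vehicle without doxorubicin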
[4] = growth suppression of beta-catenin knockout HCT116, pilot screen, human colon tumor cells (AID 823;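 active means cell viability at or below a set limit in both duplicate runs, the limit being the all-compound median minus 4 SD, cut at about 23% in these data, passing the limit was not always enough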;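 further: 0% = wells killed by 20 µM Hyamine and 100% = untreated DMSO cell wells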); conditions: CellTiter-Glo, 60 h, at 10 µM, stronger effect = lower value
[5] = growth suppression of PTEN-deleted HCT116, pilot screen, cell-based, HCT116 clonal line, CellTiter-Glo (AID 824;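 active means viability at or below 27.92% in each of two runs, the all-compound median minus 4 SD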;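 further: 0% = 20 µM Hyamine control and 100% = vehicle cell control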); conditions: 60 h, at 10 µM, stronger effect = lower value
[6] = RAM signaling pathway blockade in yeast – S. cerevisiae, Pdr1DBD-CYC8 efflux-inhibited sensitized strain, primary screen (AID 1298;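 active means RAM network inhibition above 8.4% in each of two replicates, 3 SD over the compound average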;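 further: 0% = DMSO untreated cells without growth and 100% = 10 µM 1-NA-PP1 full growth; higher means more yeast growth rescued from 5-FOA killing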); conditions: S. cerevisiae cbk1-as DSE1-URA3 strain, 5-FOA growth OD615, 2 d; at 50 µM; stronger effect = higher value
[7] = inhibitors of the yeast RAM network, pilot screen, dse1pr::URA3 reporter, 5-FOA selection (AID 869;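 active means inhibition over a set limit, the all-compound mean plus 3 SD, in both replicate runs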;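 further: 0% = DMSO wells with no growth and 100% = 10 µM 1-NA-PP1 with full growth; RAM network block rescues cells from 5-FOA so hits raise OD615 growth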); conditions: S. cerevisiae dse1pr::URA3 5-FOA growth, OD615, 2 d; at 10 µM; stronger effect = higher value; strain carries analog-sensitive mutant Cbk1 kinase

CSc1cccc(NS(=O)(=O)c2ccc3c(c2)oc(=O)n3C)c1
inactive: growth inhibition [1] -0.15% | growth inhibition [2] 7.23% | viability increase [3] -1.75% | viability [4] 85.3% | viability [5] 81% | RAM network inhibition [6] 4.49%

O=C(Nc1nc2c(s1)CCCC2)c1cccnc1
inactive: growth inhibition [1] -5.66% | growth inhibition [2] -5.07% | viability increase [3] 0.28% | viability [4] 100% | viability [5] 92.2% | RAM network inhibition [6] 1.3%

CC1CCCN(c2ncnc3c2cnn3-c2ccccc2)C1 (stereo not drawn)
inactive: growth inhibition [1] -2.51% | growth inhibition [2] -4.29% | viability increase [3] -2.92% | viability [4] 77.5% | viability [5] 73.5% | inhibition [7] 0.15% | RAM network inhibition [6] 4.59%

CCCCN1C(=O)c2ccc(C(=O)Nc3c(N)n(CCCC)c(=O)n(C)c3=O)cc2C1=O
inactive: growth inhibition [1] -9.82% | growth inhibition [2] -6.89% | viability increase [3] -0.93% | viability [4] 103% | viability [5] 88.2% | inhibition [7] 0.865% | RAM network inhibition [6] 7.06%

CCCc1nc(N)c(C#N)c(-c2cccnc2)c1CC
inactive: growth inhibition [1] -6.48% | growth inhibition [2] -4.83% | viability increase [3] -4.91% | viability [4] 90.8% | viability [5] 84.7% | inhibition [7] 0.805% | RAM network inhibition [6] 3.69%

CC(C)Oc1ccc(/C(O)=C2/C(=O)C(=O)N(CCCN3CCOCC3)C2c2ccncc2)cc1 (stereo not drawn)
inactive: growth inhibition [1] -3.48% | growth inhibition [2] -4.07% | viability increase [3] -3.89% | viability [4] 93.3% | viability [5] 89.3% | inhibition [7] 0.95% | RAM network inhibition [6] -0.41%

Cc1ccc(CN2CCN(CC(=O)N3CCC(C(N)=O)CC3)C2=O)cc1
inactive: growth inhibition [1] 0.425% | growth inhibition [2] 1.62% | viability increase [3] -0.17% | viability [4] 105% | viability [5] 101% | inhibition [7] 2.1% | RAM network inhibition [6] 3.53%

Cc1cccc(N2CCN(c3nc4ccc(Cl)cc4n4cnnc34)CC2)c1C
inactive: growth inhibition [1] -17.7% | growth inhibition [2] -14.7% | viability increase [3] -8.78% | inhibition [7] -0.44% | RAM network inhibition [6] -0.95%
active: viability [4] 2.03% | viability [5] 1.75%

CCC(=O)Nc1sc2c(c1C(N)=O)CCN(C(C)=O)C2
inactive: growth inhibition [1] -12.9% | growth inhibition [2] -19.6% | viability increase [3] -0.72% | viability [4] 103% | viability [5] 105% | inhibition [7] 1.94% | RAM network inhibition [6] 3.29%

Cc1ccc(NC(=O)C(C)N2CCOCC2)c(C(=O)c2ccccc2)c1 (stereo not drawn)
inactive: growth inhibition [1] -11.7% | growth inhibition [2] -12.7% | viability increase [3] -1.7% | viability [4] 100% | viability [5] 99.5% | inhibition [7] 1.09% | RAM network inhibition [6] 3.04%

Cc1cc2nc(SCCN3CCCC3)[nH]c2cc1C
inactive: growth inhibition [1] 7.63% | growth inhibition [2] -8.07% | viability increase [3] -4.4% | viability [4] 83.1% | viability [5] 89.1% | inhibition [7] 3.22% | RAM network inhibition [6] -0.81%

Cc1ccc2oc(=O)c3cnn(CC(=O)NCCc4ccsc4)c3c2c1
inactive: growth inhibition [1] 3.75% | growth inhibition [2] -1.42% | viability increase [3] -2.89% | viability [4] 90.7% | viability [5] 85.7% | RAM network inhibition [6] 3.42%

CCCCC(=O)Nc1ccc(Br)cc1C(=O)O
inactive: growth inhibition [1] 5.08% | growth inhibition [2] -10.9% | viability increase [3] 0.11% | viability [4] 89.9% | viability [5] 97.8% | inhibition [7] 1.95% | RAM network inhibition [6] -1.59%

CC(C)c1ccc(OC(=O)NCCO)cc1
inactive: growth inhibition [1] 4.54% | growth inhibition [2] -4.21% | viability increase [3] 0.33% | viability [4] 98.9% | viability [5] 104% | RAM network inhibition [6] 4.79%

CCOc1ccc(C2Oc3nc(SC)nnc3-c3ccccc3N2C(C)=O)cc1OC (stereo not drawn)
inactive: growth inhibition [1] 6.18% | growth inhibition [2] 4.39% | viability increase [3] -2.28% | viability [4] 109% | viability [5] 99.8% | RAM network inhibition [6] 4.23%

CN1CCN(CCCNC(=O)c2ccc(CS(=O)(=O)c3ccc(Br)cc3)o2)CC1
inactive: growth inhibition [1] -7.34% | growth inhibition [2] -12.5% | viability increase [3] -1.18% | viability [4] 95.3% | viability [5] 90.8% | inhibition [7] 1.38% | RAM network inhibition [6] -0.99%

Cc1cc(N2CCOCC2)c2c(N)c(Br)cc(C)c2n1
inactive: growth inhibition [1] -14% | growth inhibition [2] -15.8% | viability increase [3] -5.84% | viability [4] 80.1% | viability [5] 76.4% | inhibition [7] 1.16% | RAM network inhibition [6] 3.17%

CN(C)c1nc2ccc(OCCN3CCCCC3)cc2s1
inactive: growth inhibition [1] -10.8% | growth inhibition [2] 0.795% | viability increase [3] -0.48% | viability [4] 93% | viability [5] 94.3% | RAM network inhibition [6] 4.76%

Cc1ccc(CN2CCNC(=O)C2CC(=O)O)cc1 (stereo not drawn)
inactive: growth inhibition [1] 2.7% | growth inhibition [2] -8.03% | viability increase [3] -1.2% | viability [4] 97.3% | viability [5] 92.4% | RAM network inhibition [6] 0.83%

CC(=O)C1C(c2ccc(Cl)cc2)NC(=O)NC1(O)C(F)(F)F (stereo not drawn)
inactive: growth inhibition [1] -9.25% | growth inhibition [2] -12% | viability increase [3] -0.16% | viability [4] 103% | viability [5] 101% | inhibition [7] 0.825% | RAM network inhibition [6] 3.45%

COC(=O)c1cc(=O)[nH]c(SCc2cccc(C)c2)n1
inactive: growth inhibition [1] -9.72% | growth inhibition [2] -0.94% | viability increase [3] -3.27% | viability [4] 102% | viability [5] 101% | RAM network inhibition [6] 6.8%

Cn1c(C(C#N)/C(=N\S(=O)(=O)c2cccs2)c2ccccc2)nc2ccccc21 (stereo not drawn)
inactive: growth inhibition [1] -17.5% | growth inhibition [2] -19.6% | viability increase [3] -1.15% | viability [4] 95.5% | viability [5] 94.7% | RAM network inhibition [6] 6.16%

CC(C)N1C(=O)CCC1C(=O)N1CCN(c2ccccn2)CC1 (stereo not drawn)
inactive: growth inhibition [1] -11.9% | growth inhibition [2] -15.7% | viability increase [3] 0.54% | viability [4] 107% | viability [5] 103% | inhibition [7] 0.845% | RAM network inhibition [6] 1.45%

COc1ccc(-n2c(SCC(=O)N3CCCC3)nc3c([nH]c4ccccc43)c2=O)cc1
inactive: growth inhibition [1] -20.2% | growth inhibition [2] -19.5% | viability increase [3] -3.04% | viability [4] 105% | viability [5] 93.7% | RAM network inhibition [6] 1.9%

Cc1cc2ncn(C3CC(=O)N(Cc4ccc(N5CCCC5=O)cc4)C3=O)c2cc1C (stereo not drawn)
inactive: growth inhibition [1] -7.9% | growth inhibition [2] 13.8% | viability increase [3] -0.37% | viability [4] 97.9% | viability [5] 98.5% | inhibition [7] 0.14% | RAM network inhibition [6] 1.48%

CC1=C(C(N)=O)C(c2cccc(O)c2)n2nc(CCCO)nc2N1 (stereo not drawn)
inactive: growth inhibition [1] -9.85% | growth inhibition [2] -1.35% | viability increase [3] -1.07% | viability [4] 101% | viability [5] 104% | inhibition [7] 2.02% | RAM network inhibition [6] 2.87%

CCOC(=O)N1CCN(c2nc(=S)n(-c3ccccc3)c(C)c2C(C)=O)CC1
inactive: growth inhibition [1] 14.8% | growth inhibition [2] 28.8% | viability increase [3] -1.09% | viability [4] 98.8% | viability [5] 101% | inhibition [7] 1.26% | RAM network inhibition [6] 2.67%

CCOC(=O)c1c(NC(=O)c2ccc(Br)o2)sc(C)c1CC
inactive: growth inhibition [1] 1.51% | growth inhibition [2] -8.3% | viability increase [3] -0.6% | viability [4] 73.8% | viability [5] 70.3% | RAM network inhibition [6] 9.97%

Nc1nc(SCC(=O)OCc2ccccc2)[nH]c(=O)c1NC(=O)c1ccco1
inactive: growth inhibition [1] -8.4% | growth inhibition [2] -11.7% | viability increase [3] -1.48% | viability [4] 101% | viability [5] 98.7% | inhibition [7] 1.36% | RAM network inhibition [6] -0.54%

CCOC(=O)N1CCN(C(=O)COc2ccc(Br)cc2)CC1
inactive: growth inhibition [1] -16.4% | growth inhibition [2] 11.8% | viability increase [3] 1.9% | viability [4] 100% | viability [5] 90.6% | inhibition [7] 1.12% | RAM network inhibition [6] 6.68%

Cc1cc(OC2CCCCC2)nc(-c2ccccc2O)n1
inactive: growth inhibition [1] -21.5% | growth inhibition [2] -17.2% | viability increase [3] -0.33% | viability [4] 87% | viability [5] 81.5% | inhibition [7] 1.9% | RAM network inhibition [6] 12.3%

O=C1C(=O)N(CCCn2ccnc2)C(c2cccnc2)/C1=C(/O)c1ccc(Cl)cc1 (stereo not drawn)
inactive: growth inhibition [1] -11.6% | growth inhibition [2] -4.88% | viability increase [3] -0.32% | viability [4] 97.2% | viability [5] 98.6% | inhibition [7] 0.905% | RAM network inhibition [6] 1.1%

CNc1nc(C)nc(-c2ccccc2O)n1
inactive: growth inhibition [1] -3.62% | growth inhibition [2] 7.31% | viability increase [3] -0.19% | viability [4] 98.5% | viability [5] 92.8% | inhibition [7] 0.84% | RAM network inhibition [6] 4.49%

O/N=C1/CCc2cccc3cccc1c23
inactive: growth inhibition [1] -11.1% | growth inhibition [2] 0.79% | viability increase [3] -3.93% | viability [4] 96.1% | viability [5] 103% | inhibition [7] 2.06% | RAM network inhibition [6] -0.11%

Nc1c(C(=O)Nc2ccc(Cl)cc2)oc2ccccc12
inactive: growth inhibition [1] -21% | growth inhibition [2] -20.9% | viability increase [3] -4.54% | viability [4] 75.3% | viability [5] 72.9% | inhibition [7] 2.38% | RAM network inhibition [6] 2.51%

COCCCNC(=O)c1cc2c(-c3ccc(Cl)cc3)nn(C)c2s1
inactive: growth inhibition [1] -0.14% | growth inhibition [2] 1.75% | viability increase [3] -6.69% | viability [4] 82.9% | viability [5] 84.5% | inhibition [7] 3.08% | RAM network inhibition [6] 3.67%

O=C(Nc1ccc(F)cc1)C1CCC(N2C(=O)c3ccccc3C2=O)CC1 (stereo not drawn)
inactive: growth inhibition [1] -11.6% | growth inhibition [2] -20.7% | viability increase [3] -7.05% | viability [4] 86.3% | viability [5] 96.1% | inhibition [7] 1.48% | RAM network inhibition [6] 12.4%
